Assay results published in ChEMBL document CHEMBL3286131, “Design, synthesis and systematic evaluation of cytotoxic 3-heteroarylisoquinolinamines as topoisomerases inhibitors” (Eur J Med Chem, 2014).

Experiments:
[1] = biological target: DNA topoisomerase 2-alpha (Homo sapiens) (UniProt P11388); experiment: Inhibition of human DNA topoisomerase-2a-mediated relaxation of supercoiled DNA pBR322 at 100 uM after 4 hrs using ethidium bromide staining by agarose gel electrophoresis analysis
Procedure, shortened: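 Supercoiled pBR322 (200 ng) incubated with human topo IIα (1 unit) ± compound for 30 min at 30 °C. Buffer: 10 mM Tris-HCl pH 7.9, 50 mM NaCl, 50 mM KCl, 5 mM MgCl2, 1 mM EDTA, 1 mM ATP, BSA. Stopped with EDTA. 1% agarose gel run at 25 V for 4 h in TAE, ethidium bromide stain, supercoiled DNA quantified by UV imaging.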

[2] = biological target: T1, DNA topoisomerase 1 (Homo sapiens) (UniProt P11387); experiment: Inhibition of recombinant human DNA topoisomerase-1-mediated relaxation of supercoiled DNA pBR322 at 100 uM after 7 hrs using ethidium bromide staining by agarose gel electrophoresis analysis
T1 sequence (whole entry): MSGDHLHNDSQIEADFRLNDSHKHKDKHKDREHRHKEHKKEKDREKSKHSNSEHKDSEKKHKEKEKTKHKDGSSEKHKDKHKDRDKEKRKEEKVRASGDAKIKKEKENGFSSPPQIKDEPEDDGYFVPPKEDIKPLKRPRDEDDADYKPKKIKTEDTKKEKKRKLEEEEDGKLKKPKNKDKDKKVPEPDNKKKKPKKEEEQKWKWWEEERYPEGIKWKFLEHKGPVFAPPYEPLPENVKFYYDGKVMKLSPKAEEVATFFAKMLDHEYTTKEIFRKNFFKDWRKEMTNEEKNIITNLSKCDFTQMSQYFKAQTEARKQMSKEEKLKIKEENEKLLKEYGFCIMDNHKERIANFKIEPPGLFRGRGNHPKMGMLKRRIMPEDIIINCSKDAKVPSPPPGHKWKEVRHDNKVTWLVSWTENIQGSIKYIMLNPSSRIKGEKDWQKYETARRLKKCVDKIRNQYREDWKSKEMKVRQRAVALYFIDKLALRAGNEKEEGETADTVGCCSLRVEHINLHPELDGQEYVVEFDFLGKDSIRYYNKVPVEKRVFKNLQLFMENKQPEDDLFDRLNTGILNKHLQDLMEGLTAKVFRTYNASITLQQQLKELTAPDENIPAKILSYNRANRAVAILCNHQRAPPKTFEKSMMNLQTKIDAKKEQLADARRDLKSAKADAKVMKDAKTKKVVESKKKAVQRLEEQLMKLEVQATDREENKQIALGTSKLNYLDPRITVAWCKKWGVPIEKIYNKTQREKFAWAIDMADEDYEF
Procedure, shortened: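 pBR322 (100 ng) incubated with recombinant human topo I (0.4 units) ± compound for 30 min at 37 °C. Buffer: 10 mM Tris-HCl pH 7.9, 150 mM NaCl, 0.1% BSA, 1 mM spermidine, 5% glycerol. Quenched with sarcosyl stop solution. 1% agarose gel run at 15 V for 7 h in TAE, ethidium bromide stain, supercoiled DNA quantified under UV.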

HeLa [3] = experiment: Cell cycle arrest in human HeLa cells assessed as accumulation at G2/M phase phase at 25 uM after 24 hrs using […] by flow cytometry analysis relative to control; type: functional
Procedure, shortened: (§1)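 HeLa cells exposed to graded compound concentrations for 24 h, harvested by centrifugation, PBS-washed twice, fixed overnight on ice in 70% ethanol. Stained with 10 μg/mL propidium iodide plus 0.5 mg/mL RNase and 0.1% Triton X-100 in PBS, 30 min at 37 °C in the dark. Flow cytometry gates: sub-G0/G1, G0/G1, S, G2/M.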

HeLa [4] = experiment: Cell cycle arrest in human HeLa cells assessed as accumulation at G0/G1 phase phase at 10 uM after 24 hrs using ethidium bromide staining by flow cytometry analysis relative to control; type: functional; settings: in the assay text read “propidium iodide staining” for “ethidium bromide staining”; procedure, shortened: as §1
HeLa [5] = experiment: Cell cycle arrest in human HeLa cells assessed as accumulation at S phase phase at 10 uM after 24 hrs using ethidium bromide staining by flow cytometry analysis relative to control; type: functional; settings: in the assay text read “propidium iodide staining” for “ethidium bromide staining”; procedure, shortened: as §1
HeLa [6] = experiment: Cell cycle arrest in human HeLa cells assessed as accumulation at S phase phase at 5 uM after 24 hrs using ethidium bromide staining by flow cytometry analysis relative to control; type: functional; settings: in the assay text read “propidium iodide staining” for “ethidium bromide staining”; procedure, shortened: as §1
HeLa [7] = experiment: Cell cycle arrest in human HeLa cells assessed as accumulation at S phase phase at 50 uM after 24 hrs using […] by flow cytometry analysis relative to control; type: functional; procedure, shortened: as §1
HeLa [8] = experiment: Cell cycle arrest in human HeLa cells assessed as accumulation at G0/G1 phase phase at 50 uM after 24 hrs using […] by flow cytometry analysis relative to control; type: functional; procedure, shortened: as §1
HeLa [9] = experiment: Cell cycle arrest in human HeLa cells assessed as accumulation at G2/M phase phase at 50 uM after 24 hrs using […] by flow cytometry analysis relative to control; type: functional; procedure, shortened: as §1
HeLa [10] = experiment: Cell cycle arrest in human HeLa cells assessed as accumulation at G2/M phase phase at 5 uM after 24 hrs using ethidium bromide staining by flow cytometry analysis relative to control; type: functional; settings: in the assay text read “propidium iodide staining” for “ethidium bromide staining”; procedure, shortened: as §1
HeLa [11] = experiment: Cell cycle arrest in human HeLa cells assessed as accumulation at S phase phase at 25 uM after 24 hrs using […] by flow cytometry analysis relative to control; type: functional; procedure, shortened: as §1
HeLa [12] = experiment: Cell cycle arrest in human HeLa cells assessed as accumulation at G0/G1 phase phase at 25 uM after 24 hrs using […] by flow cytometry analysis relative to control; type: functional; procedure, shortened: as §1
[13] = Cytotoxicity against human MCF10A cells after 2 days; type: cell-based, MCF-10A
Procedure, shortened: (§2)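 Cells seeded at 2-4 × 10^4 per well in medium with 10% FBS and incubated overnight at 37 °C, 5% CO2. Graded compound concentrations added on day 2. CCK-8 reagent added on day 4 for a further 4 h, absorbance read at 450 nm. IC50 from a four-parameter logistic fit; mean ± S.D. of three experiments run in triplicate.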

HeLa [14] = experiment: Cell cycle arrest in human HeLa cells assessed as accumulation at sub-G0/G1 phase at 25 uM after 24 hrs using […] by flow cytometry analysis relative to control; type: functional; procedure, shortened: as §1
HeLa [15] = experiment: Cell cycle arrest in human HeLa cells assessed as accumulation at sub-G0/G1 phase at 50 uM after 24 hrs using […] by flow cytometry analysis relative to control; type: functional; procedure, shortened: as §1
HeLa [16] = experiment: Cell cycle arrest in human HeLa cells assessed as accumulation at sub-G0/G1 phase at 10 uM after 24 hrs using ethidium bromide staining by flow cytometry analysis relative to control; type: functional; settings: in the assay text read “propidium iodide staining” for “ethidium bromide staining”; procedure, shortened: as §1
[17] = Cytotoxicity against human HCT15 cells after 2 days; type: functional, cell-based, HCT-15; procedure, shortened: as §2
DU-145 = experiment: Cytotoxicity against human DU145 cells after 2 days; type: functional, cell-based; procedure, shortened: as §2
T47D = experiment: Cytotoxicity against human T47D cells after 2 days; type: functional, cell-based; procedure, shortened: as §2
HeLa [18] = experiment: Cell cycle arrest in human HeLa cells assessed as accumulation at G2/M phase phase at 10 uM after 24 hrs using ethidium bromide staining by flow cytometry analysis relative to control; type: functional; settings: in the assay text read “propidium iodide staining” for “ethidium bromide staining”; procedure, shortened: as §1
HeLa [19] = experiment: Cell cycle arrest in human HeLa cells assessed as accumulation at G0/G1 phase phase at 5 uM after 24 hrs using ethidium bromide staining by flow cytometry analysis relative to control; type: functional; settings: in the assay text read “propidium iodide staining” for “ethidium bromide staining”; procedure, shortened: as §1

DNA topoisomerase 2-alpha (Homo sapiens), sequence (P11388 whole entry): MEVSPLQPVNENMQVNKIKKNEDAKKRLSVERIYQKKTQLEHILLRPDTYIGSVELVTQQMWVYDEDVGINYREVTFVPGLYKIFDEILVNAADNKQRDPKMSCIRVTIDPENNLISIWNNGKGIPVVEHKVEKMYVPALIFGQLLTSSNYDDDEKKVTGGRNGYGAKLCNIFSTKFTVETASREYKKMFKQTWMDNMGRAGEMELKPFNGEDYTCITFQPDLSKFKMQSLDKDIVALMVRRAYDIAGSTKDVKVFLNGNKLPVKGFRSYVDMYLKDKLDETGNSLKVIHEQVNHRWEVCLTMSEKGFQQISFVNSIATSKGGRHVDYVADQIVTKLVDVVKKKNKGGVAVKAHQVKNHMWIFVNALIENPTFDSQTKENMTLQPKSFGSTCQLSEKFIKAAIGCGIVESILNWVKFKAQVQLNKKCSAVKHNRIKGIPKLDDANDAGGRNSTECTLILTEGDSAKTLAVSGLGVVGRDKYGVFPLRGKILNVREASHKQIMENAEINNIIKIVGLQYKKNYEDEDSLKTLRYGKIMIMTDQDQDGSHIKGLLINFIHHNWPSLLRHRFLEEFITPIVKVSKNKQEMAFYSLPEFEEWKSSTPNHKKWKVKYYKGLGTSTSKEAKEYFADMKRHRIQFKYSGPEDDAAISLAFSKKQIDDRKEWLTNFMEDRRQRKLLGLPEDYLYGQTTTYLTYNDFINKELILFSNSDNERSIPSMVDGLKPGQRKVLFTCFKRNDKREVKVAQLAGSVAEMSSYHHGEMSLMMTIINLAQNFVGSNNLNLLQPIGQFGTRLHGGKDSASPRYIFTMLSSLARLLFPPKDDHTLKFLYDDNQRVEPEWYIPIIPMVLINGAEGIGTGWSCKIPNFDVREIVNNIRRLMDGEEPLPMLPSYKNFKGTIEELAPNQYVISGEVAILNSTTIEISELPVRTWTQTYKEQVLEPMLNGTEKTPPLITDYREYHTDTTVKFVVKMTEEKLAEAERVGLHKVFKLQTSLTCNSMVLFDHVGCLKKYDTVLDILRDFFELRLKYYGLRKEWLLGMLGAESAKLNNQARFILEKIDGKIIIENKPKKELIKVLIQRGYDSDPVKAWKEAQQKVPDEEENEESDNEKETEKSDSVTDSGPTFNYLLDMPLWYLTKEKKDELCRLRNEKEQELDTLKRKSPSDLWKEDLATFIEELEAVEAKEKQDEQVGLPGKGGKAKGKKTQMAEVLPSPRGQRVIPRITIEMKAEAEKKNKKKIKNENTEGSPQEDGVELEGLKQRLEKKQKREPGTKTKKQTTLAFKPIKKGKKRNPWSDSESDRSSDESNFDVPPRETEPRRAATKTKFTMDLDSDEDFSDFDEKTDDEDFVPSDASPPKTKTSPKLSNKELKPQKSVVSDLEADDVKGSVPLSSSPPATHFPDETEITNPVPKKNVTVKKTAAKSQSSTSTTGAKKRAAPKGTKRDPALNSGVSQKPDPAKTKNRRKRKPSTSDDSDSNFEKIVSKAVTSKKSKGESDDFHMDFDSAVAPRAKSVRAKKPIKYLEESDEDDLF

| Compound | IC50 ([13]; mcf-10a) [µM] | IC50 ([17]; hct-15) [µM] | IC50 (DU-145; Homo sapiens, DU-145, 48 h) [µM] | IC50 (T47D; t47d) [µM] | IC50 ([13]; Homo sapiens, MCF-10A, 48 h) [µM] | IC50 ([17]; Homo sapiens, HCT-15, 48 h) [µM] | IC50 (T47D; Homo sapiens, T47D, 48 h) [µM] | IC50 (DU-145; du-145) [µM] | further results |
| --- | --- | --- | --- | --- | --- | --- | --- | --- | --- |
| CCN1CCN(c2nc(-c3cccs3)cc3cc(C)ccc23)CC1 [listing 1 of 2 here] | – | – | – | – | – | – | – | – | inhibition [1]: 0%; inhibition [2]: 0% |
| CCN1CCN(c2nc(-c3cccs3)cc3ccccc23)CC1.Cl | 23.8 | 9.29 | 46.6 | 8.08 | – | – | – | – | Activity (HeLa [3]): 15.75%; Activity (HeLa [4]): 57.14%; Activity (HeLa [5]): 12.88%; Activity (HeLa [6]): 9.99%; Activity (HeLa [7]): 6.9%; Activity (HeLa [8]): 31.74%; Activity (HeLa [9]): 3.46%; Activity (HeLa [10]): 15.9%; Activity (HeLa [11]): 18.42%; Activity (HeLa [12]): 54.43%; Activity (HeLa [14]): 2.67%; Activity (HeLa [15]): 54.68%; Activity (HeLa [16]): 2.59%; Activity (HeLa [18]): 20%; Activity (HeLa [19]): 68.51% |
| Cc1ccc2c(N3CCCCC3)nc(-c3cccs3)cc2c1 [listing 1 of 2 here] | – | 5.45 | > 50 | 2.56 | > 50 | – | – | – | – |
| COc1cc([C@@H]2c3cc4c(cc3[C@@H](O[C@@H]3O[C@@H]5CO[C@@H](C)O[C@H]5[C@H](O)[C@H]3O)[C@H]3COC(=O)[C@H]23)OCO4)cc(OC)c1O [ETOPOSIDE] | – | – | – | – | 12.2 | 9.45 | 2.57 | – | – |
| Cc1ccc2cc(-c3cccs3)nc(N3CCN(C)CC3)c2c1 [listing 1 of 2 here] | – | 1.64 | 16.2 | 1.96 | 11.6 | – | – | – | – |
| Cc1ccc2c(N3CCOCC3)nc(-c3cccs3)cc2c1 [listing 1 of 2 here] | > 50 | – | > 50 | – | – | 7.58 | 6.76 | – | – |
| Cc1ccc2cc(-c3cccs3)nc(N3CCCCC3)c2c1 | – | 0.89 | – | 3.02 | – | – | – | – | – |
| COc1cccc2c1C(=O)c1c(O)c3c(c(O)c1C2=O)C[C@@](O)(C(=O)CO)C[C@@H]3O[C@H]1C[C@H](N)[C@H](O)[C@H](C)O1 [DOXORUBICIN] | – | – | 4.88 | – | 0.93 | – | 0.84 | – | – |
| CCN1CCN(c2nc(-c3cccs3)cc3ccc(C)cc23)CC1 | – | 7.71 | – | – | 42.9 | – | 2.84 | 31.1 | – |
| Cc1ccc2cc(-c3cccs3)nc(N3CCN(C)CC3)c2c1 [listing 2 of 2 here] | 20.9 | – | – | – | – | 1.04 | 1.02 | 24.7 | – |
| Cc1ccc2c(N3CCOCC3)nc(-c3cccs3)cc2c1 [listing 2 of 2 here] | – | 7.79 | – | 7.88 | 48.7 | – | – | – | – |
| Cc1ccc2cc(-c3cccs3)nc(N3CCOCC3)c2c1 | 49.1 | 9.52 | – | 7.63 | – | – | – | 48.3 | – |
| Cc1ccc2c(N3CCCCC3)nc(-c3cccs3)cc2c1 [listing 2 of 2 here] | – | 1.88 | – | 8.03 | – | – | – | – | – |
| CCN1CCN(c2nc(-c3cccs3)cc3cc(C)ccc23)CC1 [listing 2 of 2 here] | – | 4.4 | – | 17.7 | 28.9 | – | – | 22.1 | – |
| Cc1ccc2c(N3CCN(C)CC3)nc(-c3cccs3)cc2c1 | 14.9 | – | – | 18.4 | – | 3.19 | – | 40 | – |
| Cc1cccc2c(N=[N+]=[N-])nc(-c3cccs3)cc12 | – | – | > 50 | – | > 50 | > 50 | > 50 | – | inhibition [1]: 4.8%; inhibition [2]: 2.1% |
